Data taken from the EternaBench riboswitch data.

Tested on: MS2 coat protein
Assay: apparent Kd, MS2 coat protein; higher = weaker binding; RNA-MaP array; FMN 200 µM where present
How it was run: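 Designs on Illumina sequencing-chip clusters, transcribed by stalled E. coli RNA polymerase, were exposed to SNAP-549-labelled MS2 coat protein in doubling steps from 0.7 or 1.5 nM up to 3 µM, without and then with constant ligand. The buffer held 100 mM Tris-HCl pH 7.5, 80 mM KCl, 4 mM MgCl2, BSA, DTT, yeast tRNA and Tween-20. Apparent Kd values are medians of filtered per-cluster binding-curve fits to green signal normalised to red-channel RNA signal and control-cluster median Fmax.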

[1] = designed as: OFF switch for flavin mononucleotide, no ligand
[2] = ligand present: flavin mononucleotide, designed as: OFF switch for flavin mononucleotide
[3] = designed as: ON switch for flavin mononucleotide, no ligand
[4] = ligand present: flavin mononucleotide, designed as: ON switch for flavin mononucleotide

Row | Sequence | apparent Kd [1] | apparent Kd [2] | apparent Kd [3] | apparent Kd [4]
1 | CCUCCCUGAGGAUAUCCACCCUCAUACAUGAGGAUCACCCAUGUUCAACCCUGGGUUCCCGGAGAAGGCAGAUUUC | 0.115 µM | 0.134 µM |  | 
2 | AUUAUAUAGAAAGGAUAUAGAUUAUUAUUUUAACAUGAGGAUCACCCAUGUAGCCUUAUGUAUAACUAGAAGGUUCAUUUAUUA | 0.0728 µM | 0.0944 µM |  | 
3 | AUGAAGUCAGGAUAUGCCACGUAAAGCCAUGGCUUUGGAGUGUAGAAGGGACAUGAGGAUCACCCAUGUUGUCC | 0.0309 µM | 0.0322 µM |  | 
4 | UGUUUUUUGGGAGGAUAUGUAAAUUUAAACAUGAGGAUCACCCAUGUGGAUCACCCAUGUAGAUAAUAGAAGGCCCUUUUUUUU | 0.0553 µM | 0.0365 µM |  | 
5 | GGGUGUGAAGGAUAUACAUGAGGAUCACCCAUGUGAGAGGAGAAUGUUGAGGAGGUUGGUAGAAGGUCAGGAGG | 0.0938 µM | 0.0676 µM |  | 
6 | UUCCAGCUUGUCAGGAUAUACUUAGGGUAAUCAGAGUAGAAGGGACAUGAGGAUCACCCAUGUGACGCUUGAGC | 0.0652 µM | 0.118 µM |  | 
7 | AGUUACAUGAGGAUCACCCAUGUGUAUAGGGCAACCUAUAGACAGGAUAUCCGGCAUGCGGCCUAGGAGAAGGGUCAAAGAAGA |  |  | 0.0915 µM | 0.429 µM
8 | CCGAUGAGAGUCGGGCUACAUGAGGAUCACCCAUGUGCUUCACAGGAUAUGGUACGUAGUGAGUUCCAGAAGGGUGAUUAAUCU |  |  | 0.316 µM | 0.0487 µM
9 | GUUUUUUUUCAUGUACAUGAGGAACAUGAGGAUCACCCAUGUAGAAGGAAUUUUUUUAAGUUUAGUUAGGAUAUACAUAUAUUG | 0.0542 µM | 0.0339 µM |  | 
10 | AACGGGUGGGUAGGAUAUGGCUAUGUCUCAUUGCUAGAAGGACCAGCUGCUACAUGAGGAUCACCCAUGUCGUAGUGCACCCAG |  |  | 0.421 µM | 0.0335 µM
11 | UGGGUAAAUGUAGGAUAUCUAUAUUAAUAAUAUGGAGAAGGACAUGAGGAUCACCCAUGUACAGGGAAUUACCCAUUUCCUCUC | 0.275 µM | 0.556 µM |  | 
12 | UAGGACUACGUAGGAUAUUAAAUCAUGUACUACAUGAGGAUCACCCAUGUUAAUUUAUCAUCAGCUGAGAAGGACGUGGUAAAU |  |  | 0.104 µM | 0.0617 µM
13 | UUGCCUCGGAACAUGAGGAUCACCCAUGUGCUGCGGGCAACGUAGGAUAUGAUGGUACGCUACCAUCAGAAGGAUGAUGGUACC |  |  | 0.00498 µM | 0.00529 µM
14 | UGGUACAUGGGAGGAUAUGGGUUGUUAACAUGAGGAUCACCCAUGUUAUGCCGAAAGGCAAAGAACUAGAAGGCCCAUGUACCU |  |  | 0.0219 µM | 0.0164 µM
15 | AGACGCAUGCAGAAGGACGACAUGAGGAUCACCCAUGUGGUCGGUAGGGUCGUAGGAUAUGCAAGGCGUUGCGAGCCAACUGUG | 0.118 µM | 0.0269 µM |  | 
16 | UCCUCGUAGUAGAAGGGCGGCCGAAAUCUGCACGCAGGAUAUACAUGAGGAUCACCCAUGUACUGAGCUGAAGAGCACUUGGAA | 0.0115 µM | 0.0295 µM |  | 
17 | UUUGGGUGGCUGGAGGAUAUUCGAGUGGUAACAUGAGGAUCACCCAUGUGUCGCGCGGUACACGAGGAGAAGGCUGGCGGCCGUU |  |  | 0.0565 µM | 0.0189 µM
18 | AAUUCGUUCUAGAAGGUGCAUUUGUUAAACAUGCAAGGAUAUAGACAUGAGGAUCACCCAUGUCUAUGAGACAUCGGCCUCCUG | 0.00672 µM | 0.0117 µM |  | 
19 | GAGUCUCUAUUAGAACCGAUACGAACAUGAGGAUCACCCAUGUAGGAUAUGCUAAAAGUUGUGUUGCAGAAGGACAUUUAUCGC | 0.0111 µM | 0.0109 µM |  | 
20 | UCCAAAUCGUAGAAGGGUGACAUGAGGAUCACCCAUGUGCAGCGGCCGUGAACGGCCACGCUGCCACAGGAUAUACGAUGGAGU |  |  | 0.0484 µM | 0.0741 µM
21 | GGUCGUCACAUUAACAUGAGGAUCACCCAUGUAAAAUAACAUGAGGAUAUGCAUCCUAAUUGGAUGCAGAAGGCAUGGACGACC |  |  | 0.00786 µM | 0.00602 µM
22 | GGUCCAAUAUGAGGAUAUAGCAUCUUAUUGAUGCUAGAAGGCGUGUCGGUAGACAUGAGGAUCACCCAUGUAUUACAAUGGACC |  |  | 0.11 µM | 0.0294 µM
23 | GUAGUGUGAGGAUAUGAUUAAUAGACGGGAUUGCGACUGCAUCAGAAGGCACAUGAGGAUCACCCAUGUAUGAA | 0.0188 µM | 0.0519 µM |  | 
24 | GAUCGACAUGAGGAUCACCCAUGUCAGGAUAUCGUCACUGGAGCUUCGGCUCCAGUGACGAGAAGGGACAUAAU | 0.0319 µM | 0.0446 µM |  | 

Row | Sequence | apparent Kd [1] | apparent Kd [2] | apparent Kd [3] | apparent Kd [4]
25 | UGUGCGUAUGUGAGGAUAUGCUGGUCCUUGGCUCGGCAGAAGGCACAUGAGGAUCACCCAUGUGGUGUCGUACC | 0.0386 µM | 0.189 µM |  | 
26 | AAUGAAACUUAGAAGGCCUACAUGAGGAUCACCCAUGUGGCUUUAAGUGUAGGAGGAUAUGAGGAUGCGGGCAGGAACCCACGC | 0.00617 µM | 0.0116 µM |  | 
27 | UCUCUGCGAGGAUAUACGUUUGCGCGCUUUCGUUUGCGCGUACAUGAGGAUCACCCAUGUAGAAGGCGCGUUUC | 0.0132 µM | 0.0141 µM |  | 
28 | GUCCUCUCUGAGGAUAUUAUCUGGUCCGAUUGAUAAGAAGGCAGUACAUGAGGAUCACCCAUGUGGGUCGUCUG | 0.0535 µM | 0.0777 µM |  | 
29 | UGAUAUGUAGUAGGAUAUCAGGUUACAUGAGGAUCACCCAUGUUAGAUUGGUGGAUAGAUGUUGAUGAGAAGGACUUUUGAGUU | 0.0796 µM | 0.101 µM |  | 
30 | CUUGUGUUAGGAUAUGCGCCCUGCAAAAGCAGAGCCAGAGAGCAGAAGGAACAUGAGGAUCACCCAUGUGUGAC | 0.0675 µM | 0.0613 µM |  | 
31 | GGUGCGUAUGUGAGGAUAUGCUGGUCCUUGGAUCAGCAGAAGGCACAUGAGGAUCACCCAUGUGGUGUCGUCCC | 0.426 µM | 0.0211 µM |  | 
32 | CCUAGUUGGUAAGGAUAUCCUACACUGUUCUGACCCGUGCGAGCUACAUGAGGAUCACCCAUGUGGGAGAAGGUGCGUCAACGC | 0.0182 µM | 0.0179 µM |  | 
33 | GUCCACAUGAGGAUCACCCAUGUGAGAAGGUUGGUUUUGUUGAGGUAGUGGUUUGCCUUGGUGGUAGAGGAUAUUGAUGGGUUA | 0.0077 µM | 0.00733 µM |  | 
34 | GCACAAAGGUGACACCGUGUCGCUCAGGAUAUACGUGACGGCCCUCGCACAUGAGGAUCACCCAUGUAGAAGGGAGUUAAACGG | 0.00766 µM | 0.0149 µM |  | 
35 | UUAUAUAGAGUGAGGAUAUGCUGGUCCUUGGAUCAGCAGAAGGCACAUGAGGAUCACCCAUGUAAAAUAAUAUU | 0.0242 µM | 0.0411 µM |  | 
36 | AGAUAACACCAGAAGGACAUGAGGAUCACCCAUGUAGGAUAUGGGCAUCACUCGAGAAAGAAACAACCAAAAGGACACGCGGUC |  |  | 0.051 µM | 0.00836 µM
37 | UAUUAAUAAUAAGGAUAUACGUCACUGCUUCGGCAGUGUGGUAAGAUCACAUGAGGAUCACCCAUGUAGAAGGAAUAUAAAAUU | 0.0112 µM | 0.00926 µM |  | 
38 | AAAUAAAGCAGUGUAUUAAUAUAACAUGAGGAUCACCCAUGUAGAAGGCUCGAGCAAUAUGCUCGAGAGGAUAUACAACACUGC | 0.0073 µM | 0.00718 µM |  | 
39 | UGCAUGCUAGGAUAUACGAAACAUUAGGGUUCUUUGUAUGAACAUGAGGAUCACCCAUGUAGAAGGAGCGUGCU | 0.117 µM | 0.296 µM |  | 
40 | GUGGUCAGACAUGAGGAUCACCCAUGUGGAAUAAAUAACAGACAGGAUAUCCAAUAUAGGAUAUAGGAGAAGGGUCGAUUGGUG |  |  | 0.0731 µM | 0.0742 µM
41 | AUAAUGUGAGGAUAUCAGUAGUAUUGCUUCGGCAAUACUACUGAGAAGGCACAUGAGGAUCACCCAUGUGAUCA | 1.38 µM | 0.0328 µM |  | 
42 | AUGAUGUCAGGAUAUCGUUGGCUCACUUGUGUGUGCCAGUUCGAGAAGGGACAUGAGGAUCACCCAUGUUUUUA | 0.045 µM | 0.252 µM |  | 
43 | UGCCAGGAGGAGAAGGGAGCACAUGAGGAUCACCCAUGUGGUCCGGGCUGCUCAGGAUAUCCUAACUGUACGCAUUACUACGAA | 0.119 µM | 0.0232 µM |  | 
44 | CAGUACUGAGGAUAUACAUGAGGAUCACCCAUGUAUCCUAGCUAGGAAACUAGCAAAUGUAGAAGGCAGUACUG | 0.0625 µM | 0.458 µM |  | 
45 | UUGAUUAUACAAGGAUAUCAAUUGUAAUUAAGACUUACAUGAGGAUCACCCAUGUUAAUAUUUUUUGAGAAGGUGUAUUUUCAG |  |  | 0.0254 µM | 0.0219 µM
46 | CCUUCACAUGAGGAUCACCCAUGUCCUAGUCCGUCAGGAUAUAGCCCGCAUCCGCUGUGGCUAGAAGGGACUGCUG |  |  | 0.141 µM | 0.235 µM
47 | AUACAUGAGGAUCACCCAUGUUACUUGGUCUUGAUAUUACGUAGAAGGAUGAUAUUAUUAUUAGCAUAGGAUAUACAAUUUGUA | 0.017 µM | 0.0128 µM |  | 
48 | GUAUCAUACCAAGGAUAUUUAGGACUUUGAUAGACAUGAGGAUCACCCAUGUGGCGUUAGUCACGGGAGAAGGUGGUAUGAUAC |  |  | 0.0574 µM | 0.0185 µM
